Assay [1] is filed under the species Rattus norvegicus. In words: Saluretic activity in rats after 5-24 hours, as potassium ion concentration in urine. The format is functional. In outline:
(§1)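 Male Sabra rats (170-200 g), fasted 18 h, dosed orally 50 mg/kg in saline at 25 mL/kg, eight per compound, two per metabolic cage, no food or water. Urine collected 5 and 24 h after dosing and centrifuged. Chloride titrated with Hg(NO3)2/diphenylcarbazone after HNO3 acidification; Na+ and K+ by atomic absorption.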

The species entered for assay [2] is Rattus norvegicus. In words: Saluretic activity in rats after 0-5 hours, as chloride ion concentration in urine. The format is functional. In outline: as §1
Assay [3] is filed under the species Rattus norvegicus. The assay is described as follows: Saluretic activity in rats after 0-24 hours, as sodium ion concentration in urine. The format is functional. In outline: as §1
The species named for assay [4] is Rattus norvegicus. The assay is described as follows: Diuretic activity in rats at time intervals of 0-24 hours. The format is functional, Urine. A digest of the protocol:
(§2)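 Male Sabra rats (170-200 g), starved 18 h, given 50 mg/kg by stomach tube in saline (25 mL/kg load), eight per compound, saline and furosemide controls run alongside. Held two per metabolic cage at 22 °C without food or water. Urine volume measured at 5 and 24 h collections.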

The species named for assay [5] is Rattus norvegicus. The assay is described as follows: Saluretic activity in rats after 5-24 hours, as chloride ion concentration in urine. The format is functional. A digest of the protocol: as §1
The species named for assay [6] is Rattus norvegicus. The assay is described as follows: Saluretic activity in rats after 0-24 hours, as ratio of Na+/K+ ion concentration in urine. The format is functional. In outline: as §1
The species named for assay [7] is Rattus norvegicus. The assay is described as follows: Saluretic activity in rats after 0-5 hours, as potassium ion concentration in urine. The format is functional. In outline: as §1
The species entered for assay [8] is Rattus norvegicus. The assay is described as follows: Saluretic activity in rats after 0-24 hours, as chloride ion concentration in urine. The format is functional. In outline: as §1
The species entered for assay [9] is Rattus norvegicus. The assay is described as follows: Diuretic activity in rats at time intervals of 5-24 hours. The format is functional, Urine. In outline: as §2
Assay [10] is filed under the species Rattus norvegicus. The assay is described as follows: Saluretic activity in rats after 5-24 hours, as ratio of Na+/K+ ion concentration in urine. The format is functional. In outline:
as §1

Assay [11] is filed under the species Rattus norvegicus. The assay is described as follows: Saluretic activity in rats after 5-24 hours, as sodium ion concentration in urine. The format is functional. In outline: as §1
The species named for assay [12] is Rattus norvegicus. The assay is described as follows: Saluretic activity in rats after 0-5 hours, as ratio of Na+/K+ ion concentration in urine. The format is functional. A digest of the protocol:
as §1

Assay [13] is filed under the species Rattus norvegicus. The assay is described as follows: Saluretic activity in rats after 0-24 hours, as potassium ion concentration in urine. The format is functional. In outline: as §1
The species entered for assay [14] is Rattus norvegicus. The assay is described as follows: Diuretic activity in rats at time intervals of 0-5 hours. The format is functional, Urine. In outline:
as §2

For assay [15], the species on record is Rattus norvegicus. In words: Saluretic activity in rats after 0-5 hours, as sodium ion concentration in urine. The format is functional. A digest of the protocol: as §1

Take `NS(=O)(=O)c1cc2c(cc1Cl)C(=O)N(Cc1ccccc1)NC2`: the Saluretic activity in the assay filed under Rattus norvegicus [1] is reported as 3.29 m equiv kg-1; in the assay listed under Rattus norvegicus [2], 5.14 m equiv kg-1; in the assay filed under Rattus norvegicus [3] it was 9.51 m equiv kg-1; in the assay filed under Rattus norvegicus [5], 5.39 m equiv kg-1; in the assay filed under Rattus norvegicus [7], 1.92 m equiv kg-1; in the assay filed under Rattus norvegicus [8], 10.53 m equiv kg-1. The results for the Saluretic activity in the assay filed under Rattus norvegicus [11], in the assay listed under Rattus norvegicus [13] and in the assay listed under Rattus norvegicus [15] were 5.5 m equiv kg-1, 5.21 m equiv kg-1 and 4.01 m equiv kg-1, respectively. The Diuretic activity was 7.6 mL in the assay listed under Rattus norvegicus [4], 3.6 mL in the assay listed under Rattus norvegicus [9] and 4 mL in the assay listed under Rattus norvegicus [14]. In addition, the Ratio in the assay listed under Rattus norvegicus [6] turned out to be 1.83; in the assay listed under Rattus norvegicus [10] it was 1.67; in the assay listed under Rattus norvegicus [12], 2.1.

`CN1NCc2cc(S(N)(=O)=O)c(Cl)cc2C1=O`: the Saluretic activity turned out to be 3 m equiv kg-1 in the assay listed under Rattus norvegicus [1]; 2.76 m equiv kg-1 in the assay listed under Rattus norvegicus [2]; 7.35 m equiv kg-1 in the assay listed under Rattus norvegicus [3]; 5.29 m equiv kg-1 in the assay listed under Rattus norvegicus [5]; 1.35 m equiv kg-1 in the assay listed under Rattus norvegicus [7]; 8.05 m equiv kg-1 in the assay listed under Rattus norvegicus [8]. Further, the Saluretic activity in the assay listed under Rattus norvegicus [11] came out at 4.94 m equiv kg-1; in the assay filed under Rattus norvegicus [13], 4.35 m equiv kg-1; in the assay filed under Rattus norvegicus [15], 2.41 m equiv kg-1. The Diuretic activity was found to be 6.1 mL in the assay filed under Rattus norvegicus [4], 3.4 mL in the assay filed under Rattus norvegicus [9] and 2.7 mL in the assay filed under Rattus norvegicus [14]. The figures for the Ratio in the assay listed under Rattus norvegicus [6], in the assay filed under Rattus norvegicus [10] and in the assay filed under Rattus norvegicus [12] were 1.69, 1.64 and 1.78, respectively.

Take `NS(=O)(=O)c1cc2c(O)nncc2cc1Sc1ccccc1`: the Saluretic activity is reported as 4.25 m equiv kg-1 in the assay listed under Rattus norvegicus [1]; 3.97 m equiv kg-1 in the assay listed under Rattus norvegicus [2]; 7.87 m equiv kg-1 in the assay filed under Rattus norvegicus [3]; 4.47 m equiv kg-1 in the assay filed under Rattus norvegicus [5]; 1.45 m equiv kg-1 in the assay filed under Rattus norvegicus [7]; 8.44 m equiv kg-1 in the assay listed under Rattus norvegicus [8]. Also, the Saluretic activity in the assay filed under Rattus norvegicus [11] was determined as 4.97 m equiv kg-1; in the assay filed under Rattus norvegicus [13] it was 5.7 m equiv kg-1; in the assay listed under Rattus norvegicus [15] it was 2.9 m equiv kg-1. For the same molecule, the figures for the Diuretic activity in the assay listed under Rattus norvegicus [4], in the assay listed under Rattus norvegicus [9] and in the assay listed under Rattus norvegicus [14] were 7.6 mL, 4.7 mL and 2.9 mL, respectively. Moreover, the Ratio worked out at 1.38 in the assay filed under Rattus norvegicus [6], 1.17 in the assay filed under Rattus norvegicus [10] and 2 in the assay filed under Rattus norvegicus [12].

Turning to `NS(=O)(=O)c1cc2c(=O)n(Cc3ccco3)ncc2cc1Cl`, the Saluretic activity in the assay listed under Rattus norvegicus [1] came to 2.16 m equiv kg-1; in the assay listed under Rattus norvegicus [2] it was 3.8 m equiv kg-1; in the assay listed under Rattus norvegicus [3], 6.08 m equiv kg-1; in the assay listed under Rattus norvegicus [5], 1.46 m equiv kg-1; in the assay listed under Rattus norvegicus [7], 1.58 m equiv kg-1; in the assay filed under Rattus norvegicus [8] it was 5.26 m equiv kg-1. Further, the Saluretic activity amounted to 2.4 m equiv kg-1 in the assay listed under Rattus norvegicus [11], 3.74 m equiv kg-1 in the assay listed under Rattus norvegicus [13] and 3.68 m equiv kg-1 in the assay filed under Rattus norvegicus [15]. For the same molecule, the figures for the Diuretic activity in the assay listed under Rattus norvegicus [4], in the assay listed under Rattus norvegicus [9] and in the assay listed under Rattus norvegicus [14] were 2.8 mL, 1 mL and 1.8 mL, respectively. Further, the Ratio in the assay listed under Rattus norvegicus [6] is 1.63; in the assay listed under Rattus norvegicus [10], 1.11; in the assay filed under Rattus norvegicus [12], 2.83.

Turning to `NS(=O)(=O)c1cc2c(cc1Cl)CNN(c1cccc(C(F)(F)F)c1)C2=O`, the Saluretic activity in the assay filed under Rattus norvegicus [1] came to 3.42 m equiv kg-1; in the assay filed under Rattus norvegicus [2] it was 7.91 m equiv kg-1; in the assay filed under Rattus norvegicus [3] it was 11.07 m equiv kg-1; in the assay listed under Rattus norvegicus [5], 4.69 m equiv kg-1; in the assay filed under Rattus norvegicus [7] it was 1.99 m equiv kg-1; in the assay filed under Rattus norvegicus [8], 12.6 m equiv kg-1. For the same molecule, the values for the Saluretic activity in the assay listed under Rattus norvegicus [11], in the assay filed under Rattus norvegicus [13] and in the assay filed under Rattus norvegicus [15] were 4.9 m equiv kg-1, 5.41 m equiv kg-1 and 6.17 m equiv kg-1, respectively. Besides, the Diuretic activity in the assay listed under Rattus norvegicus [4] was 11.6 mL; in the assay filed under Rattus norvegicus [9], 6.7 mL; in the assay filed under Rattus norvegicus [14], 4.9 mL. The Ratio in the assay filed under Rattus norvegicus [6] amounted to 2.05; in the assay listed under Rattus norvegicus [10] it was 1.43; in the assay filed under Rattus norvegicus [12] it was 3.1.

As for `NS(=O)(=O)c1cc2c(cc1Cl)N=CNS2(=O)=O` [CHLOROTHIAZIDE], the Saluretic activity in the assay listed under Rattus norvegicus [1] stood at 4.14 m equiv kg-1; in the assay listed under Rattus norvegicus [2], 8.8 m equiv kg-1; in the assay listed under Rattus norvegicus [3], 12.77 m equiv kg-1; in the assay listed under Rattus norvegicus [5], 4.75 m equiv kg-1; in the assay filed under Rattus norvegicus [7], 3.75 m equiv kg-1; in the assay listed under Rattus norvegicus [8], 13.55 m equiv kg-1. The Saluretic activity in the assay listed under Rattus norvegicus [11] is reported as 5.03 m equiv kg-1; in the assay listed under Rattus norvegicus [13], 7.89 m equiv kg-1; in the assay listed under Rattus norvegicus [15], 7.74 m equiv kg-1. The Diuretic activity in the assay listed under Rattus norvegicus [4] was found to be 11.9 mL; in the assay listed under Rattus norvegicus [9], 4.7 mL; in the assay filed under Rattus norvegicus [14], 7.2 mL. The Ratio worked out at 1.62 in the assay listed under Rattus norvegicus [6], 1.21 in the assay listed under Rattus norvegicus [10] and 2.06 in the assay listed under Rattus norvegicus [12].

Take `NS(=O)(=O)c1cc2c(=O)n(-c3cccc(C(F)(F)F)c3)ncc2cc1Cl`: the Saluretic activity is reported as 3.04 m equiv kg-1 in the assay listed under Rattus norvegicus [1]; 6.25 m equiv kg-1 in the assay filed under Rattus norvegicus [3]; 1.27 m equiv kg-1 in the assay filed under Rattus norvegicus [7]; 4.31 m equiv kg-1 in the assay listed under Rattus norvegicus [13]; 2.18 m equiv kg-1 in the assay filed under Rattus norvegicus [15]. For the same molecule, the figures for the Diuretic activity in the assay filed under Rattus norvegicus [4], in the assay listed under Rattus norvegicus [9] and in the assay listed under Rattus norvegicus [14] were 6.6 mL, 4.4 mL and 2.2 mL, respectively. Further, the Ratio in the assay listed under Rattus norvegicus [6] is 1.45; in the assay listed under Rattus norvegicus [10], 1.33; in the assay filed under Rattus norvegicus [12] it was 1.72.

`NS(=O)(=O)c1cc2cnnc(O)c2cc1Cl`: the Saluretic activity in the assay listed under Rattus norvegicus [1] is 3.19 m equiv kg-1; in the assay listed under Rattus norvegicus [2], 4.1 m equiv kg-1; in the assay filed under Rattus norvegicus [3], 10.44 m equiv kg-1; in the assay filed under Rattus norvegicus [5], 5.02 m equiv kg-1; in the assay listed under Rattus norvegicus [7], 2.51 m equiv kg-1; in the assay listed under Rattus norvegicus [8] it was 9.12 m equiv kg-1. For the same molecule, the Saluretic activity came to 4.3 m equiv kg-1 in the assay listed under Rattus norvegicus [11], 5.7 m equiv kg-1 in the assay filed under Rattus norvegicus [13] and 6.14 m equiv kg-1 in the assay filed under Rattus norvegicus [15]. Besides, the results for the Diuretic activity in the assay filed under Rattus norvegicus [4], in the assay filed under Rattus norvegicus [9] and in the assay filed under Rattus norvegicus [14] were 8.8 mL, 3.2 mL and 5.6 mL, respectively. Further, the Ratio in the assay listed under Rattus norvegicus [6] is reported as 1.83; in the assay listed under Rattus norvegicus [10], 1.35; in the assay listed under Rattus norvegicus [12], 2.44.

Regarding `NS(=O)(=O)c1cc2c(cc1Cl)CNN(Cc1ccccc1)C2=O`, the Saluretic activity in the assay filed under Rattus norvegicus [1] turned out to be 4.18 m equiv kg-1; in the assay listed under Rattus norvegicus [2], 8.69 m equiv kg-1; in the assay listed under Rattus norvegicus [3] it was 12.6 m equiv kg-1; in the assay filed under Rattus norvegicus [5], 5 m equiv kg-1; in the assay listed under Rattus norvegicus [7], 2.61 m equiv kg-1; in the assay filed under Rattus norvegicus [8] it was 13.69 m equiv kg-1. Besides, the Saluretic activity in the assay listed under Rattus norvegicus [11] is recorded as 5.7 m equiv kg-1; in the assay listed under Rattus norvegicus [13] it was 6.79 m equiv kg-1; in the assay listed under Rattus norvegicus [15], 6.9 m equiv kg-1. Moreover, the Diuretic activity was found to be 13.2 mL in the assay listed under Rattus norvegicus [4], 6.6 mL in the assay filed under Rattus norvegicus [9] and 6.6 mL in the assay filed under Rattus norvegicus [14]. Further, the Ratio in the assay filed under Rattus norvegicus [6] is reported as 1.86; in the assay listed under Rattus norvegicus [10], 1.36; in the assay listed under Rattus norvegicus [12] it was 2.65.

For the origin of these results see ChEMBL document CHEMBL1123499, “Synthesis, saludiuretic, and antihypertensive activity of 6,7-disubstituted 1(2H)- and 3,4-dihydro-1(2H)-phthalazinones” (1986).
